Results published in ChEMBL document CHEMBL1125798, “Synthesis and biological activity of a series of diaryl-substituted alpha-cyano-beta-hydroxypropenamides, a new class of anthelmintic agents” (1991).

Key:
Assay type in all cases: functional
[1] = tested on: Rodentolepis nana; assay: Anthelmintic activity against mice infected with parasite Hymenolepis nana at a dose of 125 ppm (in feed)
Outline: (§1)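 Compound was given in feed ad libitum from 24 h postinfection for 18 days, four mice per group. On day 19, N. dubius were counted in the duodenum and H. nana in the ileum. Result is % reduction of mean worm burden vs untreated control; ≤25% was recorded as 0.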

[2] = tested on: Heligmosomoides polygyrus; assay: Anthelmintic activity against mice, infected with parasite Nematospiroides dubius, at a dose of 125 (ppm in feed); outline: as §1
[3] = tested on: Rodentolepis nana; assay: Anthelmintic activity against mice infected with parasite Hymenolepis nana at a dose of 62(ppm in feed).; outline: as §1
[4] = tested on: Heligmosomoides polygyrus; assay: Anthelmintic activity against mice infected with parasite Nematospiroides dubius, at a dose of 62(ppm in feed).; outline: as §1
[5] = tested on: Ovis aries; assay: Anthelmintic activity against sheep, infected with Haemonchus contortus, at a dose of 30 mg/kg.
Outline: (§2)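 Merino ewes and wethers (12-15 months, 25-35 kg) received L3 intraruminally on day 0. Susceptible strains: H. contortus 6000, O. circumcincta 8000, T. colubriformis 8000. Benzimidazole-resistant strains: 8000, 9000, 9000. Animals were allocated by day-27 fecal egg count (n = 4-7) and given a single intraruminal dose in 0.5% carboxymethylcellulose saline. Adult worms in abomasum and small intestine were counted on day 35. Result is mean % reduction vs untreated controls.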

[6] = tested on: Ovis aries; assay: Anthelmintic activity against sheep, infected with Ostertagia circumcincta, at a dose of 30 mg/kg.; outline: as §2
[7] = tested on: Ovis aries; assay: Anthelmintic activity against sheep, infected with Trichostrongylus colubriformis, at a dose of 30 mg/kg.; outline: as §2
[8] = tested on: Rodentolepis nana; assay: The compound was tested for anthelmintic activity against mice, infected with parasite Hymenolepis nana at a dose of 250(ppm in feed); outline: as §1
[9] = tested on: Heligmosomoides polygyrus; assay: Anthelmintic activity against mice, infected with parasite Nematospiroides dubius, at a dose of 250(ppm in feed); outline: as §1
[10] = tested on: Rodentolepis nana; assay: The compound was tested for anthelmintic activity against mice, infected with parasite Hymenolepis nana at a dose of 500(ppm in feed); outline: as §1
[11] = tested on: Heligmosomoides polygyrus; assay: Anthelmintic activity against mice, infected with parasite Nematospiroides dubius, at a dose of 500(ppm in feed); outline: as §1
[12] = tested on: Rodentolepis nana; assay: The compound was tested for anthelmintic activity against mice, infected with parasite Hymenolepis nana at a dose of 31(ppm in feed); outline: as §1
[13] = tested on: Heligmosomoides polygyrus; assay: Anthelmintic activity against mice, infected with parasite Nematospiroides dubius, at a dose of 31(ppm in feed); outline: as §1
[14] = tested on: Heligmosomoides polygyrus; assay: Anthelmintic activity against mice, infected with parasite Nematospiroides dubius, at a dose of 62(ppm in feed); outline: as §1

Compound	Reduction [1]	Reduction [2]	Reduction [3]	Reduction [4]	further results
N#C/C(C(=O)Nc1cccc(C(F)(F)F)c1)=C(/O)c1ccc(C(F)(F)F)cc1	0%	0%	–	–	–
N#C/C(C(=O)Nc1ccc(C(F)(F)F)cc1)=C(/O)c1ccc(C#N)cc1	78%	28%	–	–	–
N#C/C(C(=O)Nc1ccc(C(F)(F)F)cc1)=C(/O)c1cc(Cl)cc(Cl)c1	100%	100%	0%	0%	Reduction [5]: 100%; Reduction [6]: 0%; Reduction [7]: 0%
N#C/C(C(=O)Nc1ccc(C(F)(F)F)cc1)=C(/O)c1ccc(S(=O)(=O)c2ccccc2)cc1	0%	0%	–	–	–
N#C/C(C(=O)Nc1ccc(Cl)cc1)=C(/O)c1ccc(Cl)cc1	100%	100%	30%	59%	–
N#C/C(C(=O)Nc1ccc(C(F)(F)F)cc1)=C(/O)c1ccccc1C(F)(F)F	0%	0%	–	–	–
N#C/C(C(=O)Nc1ccc(I)cc1)=C(/O)c1ccc(C(F)(F)F)cc1	0%	100%	0%	0%	–
N#C/C(C(=O)Nc1ccc(Cl)c(Cl)c1)=C(/O)c1ccc(C(F)(F)F)cc1	93%	100%	0%	0%	–
Cc1ccc(/C(O)=C(\C#N)C(=O)Nc2ccc(C(F)(F)F)cc2)cc1	0%	0%	–	–	–
CS(=O)(=O)c1ccc(NC(=O)/C(C#N)=C(\O)c2ccc(C(F)(F)F)cc2)cc1	0%	0%	–	–	–
N#C/C(C(=O)Nc1ccc(C(F)(F)F)cc1)=C(O)\C=C\c1ccc(C(F)(F)F)cc1	–	–	–	–	Reduction [8]: 0%; Reduction [9]: 48%
N#C/C(C(=O)Nc1ccc(Cl)cc1)=C(/O)c1ccc(Br)cc1	0%	100%	0%	76%	–
N#C/C(C(=O)Nc1ccc(C(F)(F)F)cc1)=C(/O)c1ccc(Cl)c(Cl)c1	0%	95%	0%	0%	–
N#C/C(C(=O)Nc1ccc(C(F)(F)F)cc1)=C(/O)c1ccc(Oc2ccc(Cl)cc2)cc1	0%	30%	–	–	–
N#C/C(C(=O)Nc1ccc(C#N)cc1)=C(/O)c1ccc(C(F)(F)F)cc1	100%	100%	0%	43%	Reduction [5]: 87%; Reduction [6]: 7%; Reduction [7]: 26%
CC(=O)c1ccc(NC(=O)/C(C#N)=C(\O)c2ccc(C(F)(F)F)cc2)cc1	0%	0%	–	–	–
CN(C(=O)/C(C#N)=C(\O)c1ccc(C(F)(F)F)cc1)c1ccc(C(F)(F)F)cc1	0%	100%	0%	76%	–
N#CSc1ccc(NC(=O)/C(C#N)=C(\O)c2ccc(C(F)(F)F)cc2)cc1	0%	0%	–	–	–
N#C/C(C(=O)Nc1ccccc1)=C(/O)c1ccc(C(F)(F)F)cc1	–	–	–	–	Reduction [10]: 100%; Reduction [11]: 32%
N#C/C(C(=O)Nc1ccc(Br)cc1)=C(/O)c1ccc(C(F)(F)F)cc1	95%	100%	0%	56%	–
N#C/C(C(=O)Nc1ccc(N=C=S)cc1)=C(/O)c1ccc(C(F)(F)F)cc1	0%	80%	–	–	–
COC(=O)c1ccc(NC(=O)/C(C#N)=C(\O)c2ccc(C(F)(F)F)cc2)cc1	0%	0%	–	–	–
N#C/C(C(=O)Nc1ccc(Br)cc1)=C(/O)c1ccc(Br)cc1	0%	100%	0%	29%	–
N#C/C(C(=O)Nc1ccc(Cl)cc1)=C(/O)c1ccc(C(F)(F)F)cc1	100%	100%	78%	65%	–
N#C/C(C(=O)Nc1ccc(Sc2ccc(Cl)cc2)cc1)=C(/O)c1ccc(C(F)(F)F)cc1	0%	0%	–	–	Reduction [8]: 33%; Reduction [9]: 94%
N#C/C(C(=O)Nc1ccc(OC(F)(F)F)cc1)=C(/O)c1ccc(OC(F)(F)F)cc1	–	–	56%	100%	Reduction [12]: 0%; Reduction [13]: 39%

Compound	Reduction [1]	Reduction [2]	Reduction [3]	Reduction [4]	further results
N#C/C(C(=O)Nc1ccc(C(F)(F)F)cc1)=C(/O)c1ccc(Cl)cc1Cl	–	–	52%	32%	–
N#C/C(C(=O)Nc1ccc(C(F)(F)F)cc1)=C(/O)c1cccc(Cl)c1	0%	0%	–	–	–
N#C/C(C(=O)Nc1ccc(Cl)c(Cl)c1)=C(/O)c1ccc(Cl)cc1	47%	57%	–	–	–
N#C/C(C(=O)Nc1ccc(Cl)cc1)=C(/O)c1ccc(Cl)c(Cl)c1	100%	100%	0%	32%	–
N#C/C(C(=O)Nc1ccc(F)cc1)=C(/O)c1ccc(F)cc1	0%	0%	–	–	–
N#C/C(C(=O)Nc1ccc(Br)cc1)=C(/O)c1ccc(Cl)cc1	0%	100%	0%	47%	–
N#C/C(C(=O)Nc1ccc(C(F)(F)F)cc1)=C(/O)c1ccc(I)cc1	89%	97%	0%	0%	–
N#C/C(C(=O)c1ccc(C(F)(F)F)cc1)=C(/S)Nc1ccc(C(F)(F)F)cc1	0%	0%	–	–	Reduction [8]: 90%; Reduction [9]: 100%
N#C/C(C(=O)Nc1ccc(Sc2ccccc2)cc1)=C(/O)c1ccc(C(F)(F)F)cc1	–	–	–	–	Reduction [8]: 0%; Reduction [9]: 0%
COc1ccc(/C(O)=C(\C#N)C(=O)Nc2ccc(C(F)(F)F)cc2)cc1	0%	0%	–	–	–
Cc1cc(C#N)ccc1NC(=O)/C(C#N)=C(\O)c1ccc(C(F)(F)F)cc1	100%	90%	0%	0%	–
N#C/C(C(=O)Nc1ccc(C(F)(F)F)cc1)=C(/O)c1ccc(Cl)cc1	–	–	0%	53%	–
N#C/C(C(=O)Nc1ccc(Cl)c(Cl)c1)=C(/O)c1ccc(Cl)c(Cl)c1	0%	0%	–	–	Reduction [5]: 100%; Reduction [6]: 0%; Reduction [7]: 0%
N#C/C(C(=O)Nc1ccc(C(F)(F)F)cc1)=C(/O)c1ccc(F)cc1	100%	100%	0%	0%	–
N#C/C(C(=O)Nc1ccc(Oc2ccc(Cl)cc2)c(Cl)c1)=C(/O)c1ccc(C(F)(F)F)cc1	0%	0%	–	–	Reduction [10]: 83%; Reduction [5]: 0%; Reduction [6]: 0%; Reduction [7]: 0%; Reduction [11]: 100%
N#C/C(C(=O)Nc1ccc(C(F)(F)F)cc1)=C(/O)c1ccc([N+](=O)[O-])cc1	–	–	69%	0%	–
N#C/C(C(=O)Nc1ccc(C(F)(F)F)cc1)=C(/O)c1cccc(C(F)(F)F)c1	100%	89%	0%	0%	–
N#C/C(C(=O)Nc1ccc(C(F)(F)F)cc1)=C(/O)c1ccc(OC(F)(F)F)cc1	100%	100%	0%	86%	–
COc1ccc(NC(=O)/C(C#N)=C(\O)c2ccc(C(F)(F)F)cc2)cc1	0%	0%	–	–	–
N#C/C(C(=O)Nc1ccc(F)cc1)=C(/O)c1ccc(C(F)(F)F)cc1	0%	100%	0%	–	Reduction [14]: 0%
CCN(CC)C(=O)c1ccc(NC(=O)/C(C#N)=C(\O)c2ccc(C(F)(F)F)cc2)cc1	0%	0%	–	–	–
N#C/C(C(=O)Nc1ccc(Cl)cc1Cl)=C(/O)c1ccc(C(F)(F)F)cc1	100%	89%	63%	0%	–
Cc1cc([N+](=O)[O-])ccc1NC(=O)/C(C#N)=C(\O)c1ccc(C(F)(F)F)cc1	99%	97%	0%	35%	Reduction [5]: 0%; Reduction [6]: 0%; Reduction [7]: 0%
N#C/C(C(=O)Nc1ccccc1C(F)(F)F)=C(/O)c1ccc(C(F)(F)F)cc1	0%	0%	–	–	–
N#C/C(C(=O)Nc1ccc(C(F)(F)F)cc1)=C(/O)Cc1ccc(C(F)(F)F)cc1	0%	35%	–	–	Reduction [8]: 0%; Reduction [9]: 90%; Reduction [5]: 78%; Reduction [6]: 0%; Reduction [7]: 0%
